Compound activity: PubChem, several laboratories
In the library only some 2.6% were active in any assay of this set; here they are far more common.
GRK2 inh = compounds blocking aptamer binding on GRK2 – biochemical, human GRK2, bead flow cytometry, HTS, primary screen. 0.59% of 330,000 active. Beta-adrenergic receptor kinase 1 (Homo sapiens), P25098. AID 488847, 2010. FAM-aptamer displacement from GRK2. inhibition of aptamer binding, % at 10 µM;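 active = inhibition of aptamer binding above 40%, roughly 3 SD of noise, on plates passing a quality check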;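 note: median bead fluorescence of bound FAM aptamer so fluorescent compounds give negative values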
Target sequence (P25098 whole entry, looked up): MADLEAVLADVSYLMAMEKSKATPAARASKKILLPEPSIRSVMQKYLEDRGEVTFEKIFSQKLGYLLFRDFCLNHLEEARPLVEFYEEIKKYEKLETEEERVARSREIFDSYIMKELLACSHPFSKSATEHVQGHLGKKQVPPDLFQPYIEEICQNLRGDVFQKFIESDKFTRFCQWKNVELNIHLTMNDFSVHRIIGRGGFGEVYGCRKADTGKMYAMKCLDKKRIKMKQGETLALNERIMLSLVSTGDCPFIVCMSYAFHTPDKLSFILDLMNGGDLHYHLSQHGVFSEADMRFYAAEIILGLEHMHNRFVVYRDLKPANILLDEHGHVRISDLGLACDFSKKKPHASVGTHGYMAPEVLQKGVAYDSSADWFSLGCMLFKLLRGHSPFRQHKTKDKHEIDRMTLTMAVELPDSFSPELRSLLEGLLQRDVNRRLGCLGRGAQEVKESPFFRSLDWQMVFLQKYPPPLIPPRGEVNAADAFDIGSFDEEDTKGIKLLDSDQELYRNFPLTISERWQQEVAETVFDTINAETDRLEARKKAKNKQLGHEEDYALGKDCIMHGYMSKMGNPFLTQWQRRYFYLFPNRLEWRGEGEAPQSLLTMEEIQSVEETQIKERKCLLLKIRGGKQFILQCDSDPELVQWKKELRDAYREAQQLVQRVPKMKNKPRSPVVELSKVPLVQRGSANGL
T cell modulator = modulators of CD8 T cell-vesicle binding, primary screen, mouse 2C CD8+ T cells, flow cytometry | 2C CD8+ T cell-vesicle binding; hits give low values | response (vesicle binding), % at 7 µM | 0.068% of 330,000 active | AID 2052, 2009;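 active = response, share of CD8 T cells binding vesicles, and their 90th percentile fluorescence all below set limits, cut at about 80% in these data, passing the limit was not always enough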;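 note: values below 100% mean blocked vesicle binding to the CD8+ T cells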
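material = purified 2C TCR transgenic mouse naive CD8+ T cells | controls = Unloaded micro-vesicles (low), QL9 vesicles with 0.7% DMSO (high) | detection = cytometric PE anti-B7-1 and Alexa647 anti-CD8 signals after 1% paraformaldehyde fixation | incubation = binding step 1.5 h, 37 °C, antibody labelling 20 min, ice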
Rce1 inh = yeast Rce1p protease inhibitors, primary screen, biochemical, fluorescence, cell-free homogeneous; CAAX prenyl protease 2 (Saccharomyces cerevisiae (strain ATCC 204508 / S288c)), Q03530; yeast membranes, quenched prenylated peptide cleavage fluorescence; calls only; 0.27% of 290,000 active; AID 2563, 2010;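 active = fall in fluorescence gain of 50% or more versus controls, with final raw signal at or below 3038400; inconclusive = same 50% fall but final raw signal above 3038400; inactive = fall in fluorescence gain under 50%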;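 note: plate controls were neutral control wells for no effect and wells lacking membranes for full effect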
Myeloid diff MLP = induction of myeloid progenitor differentiation, primary screen, cell-based, flow cytometry, MLPCN library | 1% of 360,000 active | AID 624256, 2012 | calls only at 10 µM | ER-HoxA9 myeloid progenitors, lysozyme-GFP differentiation;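 active = normalized GFP-positive differentiation at or above the plate's own cutoff, the solvent-only control mean plus 3 SD; inconclusive = no clear call, values can overlap the other calls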;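 note: cells exposed to compound for four days before flow analysis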
SKN-1 inh = suppressors of acrylamide-induced Pgst-4::GFP reporter in worms, primary screen, SKN-1 inhibitor project, whole organism, uHTS, GFP/RFP fluorescence ratio, strain VP596 | C. elegans VP596 Pgst-4::GFP/RFP ratio, 24 h | inhibition, % at 21.8 µM | 0.49% of 360,000 active;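 active = interference check ratio from 0.5 to 1.5 plus GFP to RFP signal ratio inhibition reaching or exceeding a fixed threshold, cut at about 30% in these data, passing the limit was not always enough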
Rin1 Abl inh = inhibitors of Rin1-Abl protein binding, primary screen, biochemical, TR-FRET | inhibition, % at 7.35 µM | 0.4% of 360,000 active | AID 588664, 2011; in the data active = inhibition above about 5%, passing the limit was not always enough
Starred values were filed as active, the others as inactive.

How did CSc1ccc(S(=O)(=O)N2CCC(C(=O)Nc3ccccc3C(F)(F)F)CC2)cc1 do in these assays?
GRK2 inh: 2; T cell modulator: 439; Myeloid diff MLP: inactive; SKN-1 inh: 42*; Rin1 Abl inh: 1

What do the screens show for `CCS(=O)(=O)c1nc(S(=O)(=O)c2ccc(C)cc2)c(N2CC(C)OC(C)C2)s1` (centres undefined)?
GRK2 inh: 6; T cell modulator: 339; Rce1 inh: inactive; Myeloid diff MLP: active; SKN-1 inh: 21; Rin1 Abl inh: -2

Results for O=C(O)C1=CC(=C(c2ccc(O)c(C(=O)O)c2)c2ccc(O)c(C(=O)O)c2)C=CC1=O ?
GRK2 inh: 99*; T cell modulator: 133

How did COc1ccc(C(C(=O)NC2CCCCC2)N(Cc2cccs2)C(=O)Cc2c[nH]c3ccccc23)cc1 (centres undefined) do in these assays?
GRK2 inh: 0; T cell modulator: 212; Rce1 inh: inactive; Myeloid diff MLP: inactive; SKN-1 inh: 39*; Rin1 Abl inh: -4

What do the screens show for `c1ccc(CCNc2ccnc3cc4ccccc4cc23)cc1`?
Rce1 inh: active; SKN-1 inh: 3; Rin1 Abl inh: -7

What do the screens show for `CCOC(=O)N1CCN(C(=O)/C(=C/c2cccs2)NC(=O)c2cccs2)CC1`?
GRK2 inh: 0; T cell modulator: 235; Rce1 inh: inactive; Myeloid diff MLP: inactive; SKN-1 inh: 4; Rin1 Abl inh: -2

What do the screens show for `Cc1ccc(C(=O)NNC(=O)CCC(=O)NCc2ccccc2)cc1Br`?
GRK2 inh: 0; T cell modulator: 128; Rce1 inh: inactive; Myeloid diff MLP: active; SKN-1 inh: -10; Rin1 Abl inh: -2

How did CCCCCCCCCCCCCCCC[N+](C)(C)CC do in these assays?
GRK2 inh: 0; T cell modulator: 220; Rce1 inh: inactive; Myeloid diff MLP: inconclusive; SKN-1 inh: 32; Rin1 Abl inh: -1

How did N#Cc1cccc(N2[C@@H](Cc3cc4ccccc4n3Cc3ccccc3)COC[C@H]2Cc2ccc3ccccc3c2)c1 do in these assays?
Myeloid diff MLP: inactive; SKN-1 inh: -3; Rin1 Abl inh: -3

Results for CCOc1ccc(C2/C(=C(/O)c3ccc4c(c3)CC(C)O4)C(=O)C(=O)N2CCCn2ccnc2)cc1OCC (centres undefined) ?
GRK2 inh: 0; T cell modulator: 341; Rce1 inh: inactive; Myeloid diff MLP: inactive; SKN-1 inh: 5; Rin1 Abl inh: -2

What do the screens show for `O=C(Nc1ccc2c(c1)Cc1ccccc1-2)c1ccco1`?
GRK2 inh: 0; T cell modulator: 488; Rce1 inh: inactive; Myeloid diff MLP: inconclusive; SKN-1 inh: 72*; Rin1 Abl inh: 6

What do the screens show for `Cc1c(NC(=O)/C(C#N)=C/c2ccc(-c3ccc(Cl)c(Cl)c3)o2)c(=O)n(-c2ccccc2)n1C`?
GRK2 inh: 0; T cell modulator: 201; Rce1 inh: inactive; Myeloid diff MLP: inactive; SKN-1 inh: 46*; Rin1 Abl inh: 1

Results for CCOC(=O)[C@@H]1[C@H]2COc3cc(OC)ccc3[C@@H]2N2C(=O)N(c3ccc(F)cc3)C(=O)[C@@]12C ?
GRK2 inh: 0; T cell modulator: 489; Myeloid diff MLP: inactive; SKN-1 inh: 3; Rin1 Abl inh: 1

Results for COc1cc(NC(=O)C/C(C)=N/NC(=O)c2cccc(O)c2)c(OC)cc1Cl ?
GRK2 inh: 2; T cell modulator: 579; Rce1 inh: active; Myeloid diff MLP: inactive; SKN-1 inh: 4; Rin1 Abl inh: -6

How did Cc1ccc(CC2(C)C(=O)Nc3c(Cl)cccc32)cc1 (centres undefined) do in these assays?
Myeloid diff MLP: inactive; SKN-1 inh: -1; Rin1 Abl inh: 0

How did CSCCC(NC(=O)c1ccco1)C(=O)NCC(c1ccco1)N1CCCCC1 (centres undefined) do in these assays?
GRK2 inh: 0; T cell modulator: 460; Myeloid diff MLP: inactive; SKN-1 inh: 5; Rin1 Abl inh: 0

How did Cc1ccc(C)c2nc3sc(C(=O)N4CCOCC4)c(N)c3cc12 do in these assays?
GRK2 inh: 5; T cell modulator: 236; Rce1 inh: inactive; Myeloid diff MLP: inactive; SKN-1 inh: 4; Rin1 Abl inh: -2

What do the screens show for `Cc1cc(NS(=O)(=O)c2ccc(NC(=O)c3cc(-c4ccccc4Cl)nc4ccccc34)cc2)no1`?
GRK2 inh: 1; T cell modulator: 165; Rce1 inh: inactive; Myeloid diff MLP: inactive; SKN-1 inh: -4; Rin1 Abl inh: 0

How did O=C(CSc1nc2ccccc2c(=O)n1-c1ccc(F)cc1)Nc1cc(S(=O)(=O)N2CCOCC2)ccc1Cl do in these assays?
GRK2 inh: 53*; T cell modulator: 242; Rce1 inh: inactive; Myeloid diff MLP: inactive; SKN-1 inh: -3; Rin1 Abl inh: 1

Results for CCC(CO)Oc1cc(NC(=O)c2cccc(Cl)c2)c2ncn(C(C)C)c2c1 (centres undefined) ?
GRK2 inh: 0; T cell modulator: inactive; Myeloid diff MLP: inactive; SKN-1 inh: 3; Rin1 Abl inh: 1

What do the screens show for `Cc1ccc(CS(=O)(=O)c2ccc(C(=O)N3CCN(c4ccccn4)CC3)cc2[N+](=O)[O-])cc1`?
GRK2 inh: 1; T cell modulator: 270; Rce1 inh: inactive; Myeloid diff MLP: active; SKN-1 inh: 10; Rin1 Abl inh: 3

What do the screens show for `Cc1ccc(C(=O)CSC2=C(C#N)C(c3ccco3)C3=C(CC(C)(C)CC3=O)N2)cc1` (centres undefined)?
GRK2 inh: 3; T cell modulator: 436; Rce1 inh: inactive; Myeloid diff MLP: inactive; SKN-1 inh: 28*; Rin1 Abl inh: 3

How did COCCCNC(=O)c1ccc2c3c(onc13)-c1ccccc1C2=O do in these assays?
GRK2 inh: 7; T cell modulator: 115; Rce1 inh: inactive; Myeloid diff MLP: inactive; SKN-1 inh: 62*; Rin1 Abl inh: -14

Results for Cc1cc2cc(C#N)c(NCCNC(=S)NCCCN3CCOCC3)nc2cc1C ?
GRK2 inh: 2; T cell modulator: 161; Rce1 inh: active; Myeloid diff MLP: inactive; SKN-1 inh: 18; Rin1 Abl inh: -1

How did CCCCNC(=O)CCC(=O)Nc1ccc2nc(N3CCCCC3)cc(C)c2c1 do in these assays?
GRK2 inh: 3; T cell modulator: 124; Rce1 inh: inactive; Myeloid diff MLP: active; SKN-1 inh: 8; Rin1 Abl inh: -1

What do the screens show for `Cc1ccc(/C(O)=C2\C(=O)C(=O)N(CCCN3CCOCC3)C2c2ccccc2F)cc1` (centres undefined)?
Myeloid diff MLP: inactive; SKN-1 inh: 13; Rin1 Abl inh: -3
